HTRA1 inh: blocks human HTRA1 serine peptidase | Q92743 | recombinant HTRA1, FP-rhodamine activity-based probe, fluorescence polarization | inhibition, % at 5.96 µM | actives 0.5% (n = 340,000) | AID 504803; in the data active means inhibition above about 36%;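 further: 0% = enzyme with DMSO and 100% = wells lacking enzyme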
Tn7 DDE FP: inhibitors of Tn7 peptide binding to human fibrin DD(E). actives 0.13% (n = 370,000). P02675. FP displacement of FITC-Tn7 peptide from fibrin DD(E); 0% = median of compound wells per plate. inhibition, % at 8.3 µM;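 active means inhibition above the mean of compounds falling within the control limits plus 3 SD of them, cut at about 14% in these data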;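 further: 0% = plate median of compound wells and 100% = 10 µM Aha-Tn7 peptide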
Target sequence (P02675 whole entry, looked up): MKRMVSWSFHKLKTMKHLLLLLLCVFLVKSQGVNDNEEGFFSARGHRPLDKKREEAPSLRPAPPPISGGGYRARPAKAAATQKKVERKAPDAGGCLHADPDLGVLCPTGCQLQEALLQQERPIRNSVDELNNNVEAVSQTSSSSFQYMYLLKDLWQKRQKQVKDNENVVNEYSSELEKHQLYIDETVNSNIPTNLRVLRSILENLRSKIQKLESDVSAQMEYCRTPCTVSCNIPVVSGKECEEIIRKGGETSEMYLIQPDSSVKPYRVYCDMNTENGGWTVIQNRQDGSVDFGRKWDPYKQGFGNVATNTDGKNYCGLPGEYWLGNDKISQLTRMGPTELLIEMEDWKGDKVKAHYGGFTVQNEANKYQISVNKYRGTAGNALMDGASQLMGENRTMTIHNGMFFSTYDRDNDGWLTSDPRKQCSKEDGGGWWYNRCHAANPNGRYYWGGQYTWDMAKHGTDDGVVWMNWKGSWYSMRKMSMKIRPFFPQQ
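System: human fibrin DD(E); quantity: Fibrin-DD(E) at 2 µM final; also added: fluorescent Tn7 probe at 0.1 µM; compound dosing: single nominal test concentration of 8.3 µM per compound; schedule: 10 min preincubation, 3 h with tracer, room temperature; detection: fluorescence polarization of the labelled Tn7 tracer; repeats: one replicate per compound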
DDE Tn6 FP inh: inhibitors of Tn6 peptide binding to human fibrin DD(E); Fibrin DD(E) TRITC-Tn6 fluorescence polarization displacement; inhibition, % at 8.3 µM; actives 0.21% (n = 370,000); AID 720509;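 active means inhibition above a per-campaign cutoff: mean of compounds within control limits plus 3 SD, cut at about 15% in these data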;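 further: 0% = median of all compound wells on the plate and 100% = blocking peptide control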
SIAE primary: inhibitors of human sialic acid acetylesterase SIAE; Q9HAT2; SIAE FP-Rh probe binding, fluorescence polarization; inhibition, % at 9.66 µM; actives 0.69% (n = 370,000); AID 1053197;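 active means inhibition above a cutoff: mean of compounds within the control limits plus 3 SD of those, cut at about 17% in these data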;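 further: 0% = plate median of compound wells and 100% = probe without SIAE protein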
mABHD4 FP: ABHD4 (mouse) inhibition, primary FP screen | Q8VD66 | purified mABHD4, FP-Rh probe fluorescence polarization | inhibition, % at 8.92 µM | actives 0.54% (n = 370,000) | AID 720543;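 active means inhibition exceeding the mean over every tested compound plus 3 SD, cut at about 30% in these data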;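 further: 0% = plate median of compound wells and 100% = S159A mutant with DMSO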
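assay system = mABHD4 protein | compound dosing = single nominal dose of 8.92 µM, 0.89% DMSO final | read-out basis = percent inhibition of probe binding, normalized to plate controls | schedule = Enzyme–compound pre-incubation 45 min, then probe 60 min, both 25 °C | detection = fluorescence polarization, excitation 525 nm, emission 598 nm, BODIPY TMR filters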
TCR CD3 inh: inhibitors of human TCR-CD3 interaction. TAMRA-labeled TCR probe fluorescence, biochemical. inhibition, % at 9.4 µM. actives 0.37% (n = 360,000); in the data active means inhibition above about 19%;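 further: recombinant mutant TCR 2C K166C tagged with TAMRA read by polarization; 0% = receptor in buffer alone and 100% = receptor with positive control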
SIAE confirm: confirmation of human SIAE inhibitors; shares compounds with SIAE primary; AID 1117263; SIAE FP-Rh activity-based probe, fluorescence polarization; actives 13% (n = 2,300); inhibition, % at 9.66 µM;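 active means mean inhibition of the replicates above the hit cutoff set in the primary screen, cut at about 17% in these data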;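 further: 0% = SIAE with DMSO and probe and 100% = probe without SIAE; inhibitors lower polarization as more probe stays unbound to SIAE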
An asterisk follows results filed as active; · = no result given. Hits are enriched below; roughly 1.8% of the tested compounds scored in any of these assays.

SMILES	HTRA1 inh	Tn7 DDE FP	DDE Tn6 FP inh	SIAE primary	mABHD4 FP	TCR CD3 inh	SIAE confirm
CN(C)c1ccc(C(=O)Nc2nnc(-c3ccc(Cl)cc3)o2)cc1	15.0	-8.6	-0.1	18.3*	-1.7	1.7	5.4
O=C(CN1C(=O)C2(OCCCO2)c2ccccc21)NCc1ccc2ccccc2c1	·	1.9	-1.5	-5.1	4.5	·	·
COc1ccc(N=C2SC(C(=O)O)CC(=O)N2Cc2ccc(OC)c(OC)c2)cc1 (configuration not stated)	0.1	-2.0	-6.7	80.1*	3.6	2.1	-0.6
CCOC(=O)N1N=C(C)CC1(O)c1ccccc1 (configuration not stated)	-3.3	-5.4	-4.0	-1.4	-0.8	3.4	·
CC(C)(C)C(=O)OC12CCCN(C1)/C(=C/c1ccc(C#N)cc1)C2 (configuration not stated)	·	0.4	-4.0	38.6*	3.7	·	0.5
Cc1ccc(N(CC(=O)NC2CCCC2)C(=O)CCC(=O)Nc2nccs2)cc1C	5.3	-4.8	1.6	17.9*	2.2	5.8	1.3
CCOC(=O)CC[C@H]1CC[C@]2(CCCN(C(=O)c3cccnc3)C2)O1	·	-5.1	-4.3	30.0*	0.8	·	-2.1
Fc1ccc2nc(Nc3ccccc3)sc2c1	-11.8	0.9	1.1	10.2	-0.2	-4.9	·
O=C(Nc1ccccc1C(F)(F)F)c1ccsc1	2.0	7.3	-5.5	-2.6	-7.8	-4.8	·
c1ccc([C@H]2CNCCN2CCc2cccc3ccccc23)cc1	-3.1	-7.8	0.8	23.0*	12.7	-0.2	4.4
CCN(Cc1ccncc1)C(=S)Nc1ccccc1	2.0	-2.4	-4.1	-2.3	3.0	3.1	·
CC1(NC(=O)C23CC4CC(CC(C4)C2)C3)CCS(=O)(=O)C1 (configuration not stated)	-1.0	-7.4	-2.1	-4.1	6.1	-10.8	·
CCCCN1CNC(=S)N(c2cc(C)ccc2C)C1	6.8	5.7	4.1	0.7	-2.5	-1.0	·
O=c1c2cn[nH]c2[nH]c(=S)n1-c1cccc2ccccc12	-5.9	6.0	-6.5	22.6*	0.3	8.9	3.5
c1ccc(-c2c[nH]c3[n+]2CCCCC3)cc1	-5.2	2.6	3.3	18.8*	-0.3	4.3	-0.9
COc1cc(NC(=O)NC2CCCCN(Cc3cccc(Cl)c3)C2=O)cc(OC)c1 (configuration not stated)	·	-2.9	-3.2	7.1	-2.2	·	·
CCn1c(SCC(=O)Nc2ccc(OC)c(OC)c2)nc2c(c1=O)SCC2	4.2	-4.6	-7.7	19.4*	6.0	-4.0	-1.4
Cc1ccc(-n2[nH]c(C)c(C=Nc3ccc4[nH]c(=O)[nH]c4c3)c2=O)cc1	13.8	5.9	-2.4	22.8*	1.0	-3.8	2.9
CCN1CCN(S(=O)(=O)c2ccc(Cl)c(C(=O)Nc3ccccc3N3CCCCC3)c2)CC1	-14.6	-0.7	1.2	17.1*	11.4	0.1	-2.3
CCN(CC)S(=O)(=O)c1cccc(C(=O)OC2CC(C)OC2=O)c1 (configuration not stated)	0.6	1.0	1.8	17.1*	-2.6	3.3	-2.2
CC(C)C[C@H]1CN([C@@H](CC(C)C)CN2CCC[C@H]2CN2C(=O)C(=O)NC[C@@H]2Cc2ccc(O)cc2)C(=O)C(=O)N1CCc1ccccc1	·	3.3	4.2	19.6*	8.0	-8.6	9.6
COc1ccc(N2CCN(c3ncnc4scc(-c5ccc(C)cc5)c34)CC2)cc1	-4.7	-0.4	-1.9	17.5*	2.2	-2.4	4.4
O=C(NC(c1ccccc1)c1cc(Cl)c2cccnc2c1O)c1cccnc1 (configuration not stated)	·	-5.9	-4.6	-2.0	5.9	-6.8	·
CC(C)C1=CC2C3C(=O)N(c4ccccc4)C(=O)C3C1C(=O)C2(C)O (configuration not stated)	·	0.5	2.0	20.6*	2.1	7.2	3.4
Cc1ccc(C)c(OCc2nc3ccccc3[nH]2)c1	-5.5	1.1	2.8	37.1*	-0.5	1.8	4.6
SMILES	HTRA1 inh	Tn7 DDE FP	DDE Tn6 FP inh	SIAE primary	mABHD4 FP	TCR CD3 inh	SIAE confirm
CCn1nnnc1NCc1ccc(SC)cc1	7.7	-0.5	-0.4	17.3*	6.2	-1.3	8.5
Cc1ccc(S(=O)(=O)n2ccc(-c3c(-c4ccc(F)cc4)noc3C)n2)cc1	·	1.9	-1.1	-0.2	-6.0	·	·
COC(=O)[C@]12C[C@H](CC(=O)NCCC(C)C)C(=O)N(CCC3=CCCCC3)C1=C[C@H](C(C)C)O[C@@H]2C1CC1	·	-2.6	-5.4	-1.9	3.5	·	·
Cc1cc(N/N=C/c2ccccc2)nc(NCc2ccccc2)n1	-5.8	-2.5	-12.8	-0.4	11.8	2.6	·
COc1ccc(/C=N/NC(=S)NCCc2ccccc2)cc1	-39.5	-7.3	-8.7	6.1	-9.7	9.3	·
COC(=O)[C@]12C[C@H](CC(=O)NCC34CC5CC(CC(C5)C3)C4)C(=O)N(CCC3=CCCCC3)C1=C[C@H](C1CCCC1)O[C@@H]2C	·	3.4	0.3	0.9	4.3	·	·
CCOc1cc(/C=N/NS(=O)(=O)c2ccccc2)ccc1OS(=O)(=O)c1ccc(C)cc1	-27.0	1.0	3.1	-23.1	-15.4	-7.2	·
C[C@@H]1CN([C@H](C)CO)C(=O)c2cc(NC(=O)Nc3ccccc3)ccc2O[C@@H](C)CCCCO[C@H]1CN(C)S(=O)(=O)c1ccc(F)cc1	·	-1.2	-3.6	-0.9	-26.4	·	·
COC(=O)C1CCN(C(=O)c2ccc(OC)c(S(=O)(=O)N3CCCc4ccccc43)c2)CC1	-1.1	11.1	1.6	-4.4	-1.2	4.4	·
CCOC(=O)C1=NN(C(=O)c2ccccc2)C(O)(c2ccc(C)cc2)C1 (configuration not stated)	31.6	-7.6	1.4	2.7	17.8	-2.9	·
CCc1nnc(NC(=O)CSc2nc3c([nH]c4ccccc43)c(=O)n2CCOC)s1	1.8	2.3	0.5	17.6*	11.1	-6.5	-1.3
O=C(CSc1nc2ccccc2o1)N1N=C(c2cccs2)CC1c1ccc(F)cc1 (configuration not stated)	-2.2	-3.2	0.4	20.2*	-5.9	3.1	-5.0
OC(c1ccc(CN2CCCCC2)cc1)c1ncc(-c2ccccc2)[nH]1 (configuration not stated)	·	0.5	7.6	23.5*	0.9	-7.0	-0.6
CCOC(=O)Cn1cc(CN2C(C(=O)OC)CN(Cc3ccccc3)CCS2(=O)=O)nn1 (configuration not stated)	·	-0.5	9.7	1.1	1.8	·	·
O=C(NNc1ccccc1C(F)(F)F)c1sccc1Br	-6.2	-1.7	0.5	24.9*	-1.4	7.1	-2.8
COC(CNC(=O)[C@H](Cc1c[nH]c2ccccc12)NC1(C(=O)NC(c2ccccc2)c2ccccc2)CCCCC1)OC	·	-2.9	0.7	14.1	5.7	·	·
O=C(CCc1ccccc1)N[C@H]1[C@@H](OC(=O)C2CC2)CCC[C@@]12C(=O)N(Cc1ccccc1)c1ccccc12	·	-5.9	-3.2	-5.2	-7.0	·	·
C=CCN1C(=O)/C(=C2/Sc3ccccc3N2C)SC1=Nc1c(C)n[nH]c1C	3.0	·	·	·	·	·	·
O=C(Oc1cccc2c(O)cccc12)c1ccco1	24.2	-6.9	0.6	17.8*	23.6	3.0	-1.9
COc1ccc(CCNc2ncnc3c2[nH]c2cc(OC)c(OC)cc23)cc1OC	8.7	2.4	-17.9	19.3*	13.0	-8.7	25.6*
